Laboratory results: ChEMBL document CHEMBL2390935, “Synthesis and pharmacological properties of a new hydrophilic and orally bioavailable 5-HT4 antagonist” (Eur J Med Chem, 2013)

Experiments:
[1] = Cmax in Sprague-Dawley rat at 10 mg/kg, po by LC-MS/MS analysis; type: ADME, organism-based; set-up: dose 10 mg/kg, route oral; details: in vivo
How it was run: (§1)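 Male Sprague-Dawley rats (n = 3 per compound, n = 2 for the medoxomil prodrug) given 10 mg/kg p.o., in 10% ethanol in water or in 2% β-cyclodextrin (1.0 mg/ml). Tail-vein and terminal blood taken to 24 h. Plasma acidified and acetonitrile-precipitated. Free acid quantified by UPLC-ESI MRM MS. Non-compartmental analysis for each animal, then averaged; AUC by linear trapezoidal rule extrapolated to infinity; Cmax and Tmax read directly; T1/2 from terminal slope.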

[2] = Oral bioavailability in Sprague-Dawley rat at 10 mg/kg by LC-MS/MS analysis; type: ADME, organism-based; details: in vivo
How it was run: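 Male Sprague-Dawley rats dosed 10 mg/kg p.o. and 1 mg/kg i.v. Plasma free acid measured by LC-MS/MS at timed samples up to 24 h. Non-compartmental AUC (trapezoidal, extrapolated to infinity). F = (AUC p.o./dose p.o.)/(AUC i.v./dose i.v.), expressed in %.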

[3] = system: Rattus norvegicus; experiment: Oral bioavailability in Sprague-Dawley rat assessed as 2-[4-[[4-(3,4-dihydro-2H-[1,3]oxazino[3,2-a]indole-10-carbonyloxymethyl)-1-piperidinyl]methyl]phenyl]-2-methylpropanoic acid level at 10 mg/kg by LC-MS/MS analysis; type: ADME, organism-based; details: in vivo
How it was run: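 Rats given 10 mg/kg orally and, for the free acid, 1 mg/kg i.v. Free-acid plasma levels measured by LC-MS at timed points. AUC by linear trapezoidal rule, extrapolated to infinity. F = (AUC p.o./dose p.o.)/(AUC i.v./dose i.v.), reported as %.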

[4] = Elimination half life in Sprague-Dawley rat at 10 mg/kg, po by LC-MS/MS analysis; type: ADME, organism-based; set-up: dose 10 mg/kg, route oral; details: in vivo, read-out: beta t1/2; how it was run: as §1
[5] = system: Rattus norvegicus; experiment: AUC in Sprague-Dawley rat assessed as 2-[4-[[4-(3,4-dihydro-2H-[1,3]oxazino[3,2-a]indole-10-carbonyloxymethyl)-1-piperidinyl]methyl]phenyl]-2-methylpropanoic acid level at 10 mg/kg, po by LC-MS/MS analysis; type: ADME, organism-based, Plasma; set-up: dose 10 mg/kg, route oral; details: in vivo
How it was run: (§2)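 Male Sprague-Dawley rats, 10 mg/kg p.o. in 10% ethanol/water or 2% β-cyclodextrin (1.0 mg/ml), n = 2–3. Tail-vein and terminal cardiac blood taken under isoflurane at 5 min–24 h. Plasma acidified and acetonitrile-precipitated, then the free acid measured by LC-MS MRM (LOQ 0.5 ng/ml). Non-compartmental analysis per animal, averaged. T1/2 from the terminal log-linear regression; Cmax and Tmax read directly.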

[6] = 1-octanol-PBS partition coefficient, log D of the compound at pH 7.4 by shake-flask method; type: physicochemical
[7] = system: Rattus norvegicus; experiment: Cmax in Sprague-Dawley rat assessed as 2-[4-[[4-(3,4-dihydro-2H-[1,3]oxazino[3,2-a]indole-10-carbonyloxymethyl)-1-piperidinyl]methyl]phenyl]-2-methylpropanoic acid level at 10 mg/kg, po by LC-MS/MS analysis; type: ADME, organism-based; set-up: dose 10 mg/kg, route oral; details: in vivo; how it was run: as §2
[8] = system: Rattus norvegicus; experiment: Tmax in Sprague-Dawley rat assessed as 2-[4-[[4-(3,4-dihydro-2H-[1,3]oxazino[3,2-a]indole-10-carbonyloxymethyl)-1-piperidinyl]methyl]phenyl]-2-methylpropanoic acid level at 10 mg/kg, po by LC-MS/MS analysis; type: ADME, organism-based; set-up: dose 10 mg/kg, route oral; details: in vivo; how it was run: as §2
[9] = system: Rattus norvegicus; experiment: AUC in Sprague-Dawley rat at 10 mg/kg, po by LC-MS/MS analysis; type: ADME, organism-based, Plasma; set-up: dose 10 mg/kg, route oral; details: in vivo; how it was run: as §1
[10] = Tmax in Sprague-Dawley rat at 10 mg/kg, po by LC-MS/MS analysis; type: ADME, organism-based; set-up: dose 10 mg/kg, route oral; details: in vivo; how it was run: as §1
[11] = system: Rattus norvegicus; experiment: Elimination half life in Sprague-Dawley rat assessed as 2-[4-[[4-(3,4-dihydro-2H-[1,3]oxazino[3,2-a]indole-10-carbonyloxymethyl)-1-piperidinyl]methyl]phenyl]-2-methylpropanoic acid level at 10 mg/kg, po by LC-MS/MS analysis; type: ADME, organism-based; set-up: dose 10 mg/kg, route oral; details: in vivo; how it was run: as §2
[12] = molecular target: T1, 5-hydroxytryptamine receptor 4 (Homo sapiens, UniProt Q13639); experiment: Antagonist activity at human 5-HT4B receptor expressed in HEK293 cells assessed as inhibition of 5-HT-stimulated adenylyl cyclase activity after 20 mins; type: functional, cell-based
T1 sequence (Q13639 whole entry): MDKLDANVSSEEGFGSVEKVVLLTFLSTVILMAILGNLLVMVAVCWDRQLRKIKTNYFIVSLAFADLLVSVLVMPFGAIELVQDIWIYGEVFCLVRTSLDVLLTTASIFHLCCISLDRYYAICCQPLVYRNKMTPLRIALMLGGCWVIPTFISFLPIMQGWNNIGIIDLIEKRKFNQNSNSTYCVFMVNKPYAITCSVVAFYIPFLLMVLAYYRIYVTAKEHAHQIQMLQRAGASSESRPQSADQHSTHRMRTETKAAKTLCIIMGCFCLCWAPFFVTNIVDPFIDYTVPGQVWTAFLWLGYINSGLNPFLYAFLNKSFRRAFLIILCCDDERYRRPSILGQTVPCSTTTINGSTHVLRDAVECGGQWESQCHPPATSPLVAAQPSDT
How it was run: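 Membranes from HEK293 cells stably expressing human 5-HT4(b). Adenylyl cyclase activity stimulated by 1 µM 5-HT. Inhibition measured across a concentration range of test compound.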

[13] = molecular target: T1, 5-hydroxytryptamine receptor 4; experiment: Displacement of [3H]GR113808 from human 5-HT4B receptor expressed in HEK293 cells after 1 hr by liquid scintillation counting analysis; type: cell-based
How it was run: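 Competitive binding with 0.3 nM [3H]GR113808 on membranes from HEK293 cells stably expressing human 5-HT4(b).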

[14] = Metabolic stability in human liver microsomes assessed as compound remaining at 2 uM after 60 mins by LC-MS analysis; type: ADME, Microsome; details: read-out: Stability
How it was run: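 Pooled human liver microsomes (30 donors) at 0.5 mg protein/ml, 2 µM substrate, 1% DMSO, 1 mM NADPH plus 1 mM UDPGA, 37 °C. Cofactor-free parallel incubations run. Samples taken at 0, 10, 30 and 60 min and quenched with ice-cold acetonitrile. Disappearance judged by LC-MS peak area against the 0 min sample without cofactors.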

[15] = molecular target: Voltage-gated inwardly rectifying potassium channel KCNH2 (Homo sapiens, UniProt Q12809); experiment: Inhibition of human ERG expressed in HEK293 cells by whole-cell patch-clamp technique; type: cell-based
Voltage-gated inwardly rectifying potassium channel KCNH2, sequence (Q12809 whole entry, the tested form may be a part): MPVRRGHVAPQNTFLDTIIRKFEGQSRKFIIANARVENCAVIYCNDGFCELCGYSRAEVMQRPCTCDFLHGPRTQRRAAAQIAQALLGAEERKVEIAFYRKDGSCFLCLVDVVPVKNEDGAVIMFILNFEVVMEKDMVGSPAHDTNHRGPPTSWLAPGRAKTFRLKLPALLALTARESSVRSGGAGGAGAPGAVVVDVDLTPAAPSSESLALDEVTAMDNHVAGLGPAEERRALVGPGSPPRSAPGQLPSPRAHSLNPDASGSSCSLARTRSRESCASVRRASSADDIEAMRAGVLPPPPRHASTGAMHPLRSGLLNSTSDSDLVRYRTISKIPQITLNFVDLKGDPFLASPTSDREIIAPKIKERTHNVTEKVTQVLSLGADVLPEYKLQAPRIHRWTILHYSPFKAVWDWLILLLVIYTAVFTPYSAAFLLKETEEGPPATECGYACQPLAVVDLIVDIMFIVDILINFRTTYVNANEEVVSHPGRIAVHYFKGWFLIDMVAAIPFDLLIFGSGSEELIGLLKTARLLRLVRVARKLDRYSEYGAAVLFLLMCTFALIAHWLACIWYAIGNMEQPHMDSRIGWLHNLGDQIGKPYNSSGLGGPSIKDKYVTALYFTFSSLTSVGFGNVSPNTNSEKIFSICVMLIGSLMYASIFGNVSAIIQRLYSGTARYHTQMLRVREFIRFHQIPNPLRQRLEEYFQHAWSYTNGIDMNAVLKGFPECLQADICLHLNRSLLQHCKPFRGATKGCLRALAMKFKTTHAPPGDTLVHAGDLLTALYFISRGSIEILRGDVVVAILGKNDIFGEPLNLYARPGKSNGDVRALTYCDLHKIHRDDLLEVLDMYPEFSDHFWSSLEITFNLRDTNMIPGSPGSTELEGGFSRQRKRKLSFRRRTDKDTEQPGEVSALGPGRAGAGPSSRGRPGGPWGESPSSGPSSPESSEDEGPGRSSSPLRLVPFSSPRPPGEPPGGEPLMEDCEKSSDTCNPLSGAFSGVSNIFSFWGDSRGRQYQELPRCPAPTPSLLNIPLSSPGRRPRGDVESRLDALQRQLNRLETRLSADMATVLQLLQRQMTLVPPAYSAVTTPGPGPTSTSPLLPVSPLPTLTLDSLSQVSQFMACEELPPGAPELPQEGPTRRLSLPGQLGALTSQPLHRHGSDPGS
How it was run: (§3)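 Whole-cell patch clamp on isolated hERG-expressing cells superfused with HB-PSS, one cell per coverslip, holding potential -80 mV. Peak tail current averaged over 5–10 pulses. Baseline taken before exposure; ascending concentrations applied to steady state without washout, at least 3 cells per concentration. Residual current corrected for time-matched vehicle rundown. IC50 from a Hill-type fit. Terfenadine 50 nM served as positive control.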

[16] = molecular target: hERG (KCNH2) (Homo sapiens, UniProt Q12809); experiment: Inhibition of human ERG expressed in HEK293 cells at 100 uM by whole-cell patch-clamp technique relative to control; type: cell-based; details: HEK293 cells expressing human ERG; how it was run: as §3
hERG (KCNH2), sequence (Q12809 whole entry): as the sequence (Q12809 whole entry, the tested form may be a part) above

Work on `CC(C)(C)c1ccc(CN2CCC(COC(=O)c3c4n(c5ccccc35)CCCO4)CC2)cc1` yielded a Cmax [1] of 33 ng/mL, a bioavailability [2] of 6% and an F [3] of 1%. It also gave a half-life [4] of 26.8 h, an AUC [5] of 127 ng·h/mL and a logD [6] of 2.4. For the same compound, the Cmax [7] was 13 ng/mL, the Tmax [8] was 1.33 h and the AUC [9] was 533 ng·h/mL. The Tmax [10] was 5.67 h and the “beta t1/2” value [11] was 19.83 h.
With `Cn1cc(C(=O)OCC2CCN(CCNS(C)(=O)=O)CC2)c2ccccc21` the pKb [12] was 8.7 and the Ki [13] was 0.0398 nM.
In the case of `CC(C)(C(=O)O)c1ccc(CN2CCC(COC(=O)c3c4n(c5ccccc35)CCCO4)CC2)cc1`, the pKb [12] is reported as 8.6, the remaining at 1 h, 2 µM [14] is reported as < 0.1% and the IC50 [15] is reported as 69000 nM. For the same compound, the Cmax [1] was 130 ng/mL, the Ki [13] was 0.126 nM and the bioavailability [2] was 3%. The half-life [4] was 6.07 h, the logD [6] was -1.2 and the AUC [9] was 285 ng·h/mL. The inhibition at 100 µM [16] was 55.8% and the Tmax [10] was 0.2 h.
`Cc1oc(=O)oc1COC(=O)C(C)(C)c1ccc(CN2CCC(COC(=O)c3c4n(c5ccccc35)CCCO4)CC2)cc1` showed an F [3] of 16%, an AUC [5] of 1206 ng·h/mL and a logD [6] of 2.2. The Cmax [7] was 817 ng/mL, the Tmax [8] was 0.5 h and the “beta t1/2” value [11] was 1.2 h.
In the case of `CCCCN1CCC(CNC(=O)c2c3n(c4ccccc24)CCCO3)CC1` [PIBOSEROD], the pKb [12] is reported as 9.1 and the Ki [13] is reported as 0.1 nM.
